TRPC6 act: activates the mouse TRPC6 cation channel. Q61143. HEK293-TRPC6 membrane potential dye fluorescence; hits give high values. B-score at 10 µM. 310,000 compounds, 0.13% hits. AID 2550;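 active means B-score of the integrated fluorescence ratio above library mean plus 3 SD, and starting fluorescence ratio within library mean plus 5 SD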;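 further: higher score means more depolarization so channel activation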
TRPC6 inhibitor: mouse TRPC6 channel inhibition. AID 2553. 310,000 compounds, 1.1% hits. HEK293-TRPC6, membrane potential dye, ACh-evoked depolarization; hits give low values. B-score at 10 µM. Q61143;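 active means B-score under library mean minus 3 SD, initial fluorescence not abnormally high, positive integrated signal ratio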;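 further: B-score derived from integrated fluorescence ratio over the kinetic read; more negative B-score means stronger inhibition of depolarization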
TRPC4 inh: blocks the mouse TRPC4 cation channel. B-score at 10 µM. HEK293 TRPC4beta/mu-opioid, DAMGO-evoked Fluo4 calcium flux; hits give low values. AID 2247. 300,000 compounds, 0.39% hits. Q9QUQ5;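 active means B-score over 3 SD under the library average, no early fluorescence shift, positive overall ratio signal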
Target sequence (Q9QUQ5 whole entry, looked up): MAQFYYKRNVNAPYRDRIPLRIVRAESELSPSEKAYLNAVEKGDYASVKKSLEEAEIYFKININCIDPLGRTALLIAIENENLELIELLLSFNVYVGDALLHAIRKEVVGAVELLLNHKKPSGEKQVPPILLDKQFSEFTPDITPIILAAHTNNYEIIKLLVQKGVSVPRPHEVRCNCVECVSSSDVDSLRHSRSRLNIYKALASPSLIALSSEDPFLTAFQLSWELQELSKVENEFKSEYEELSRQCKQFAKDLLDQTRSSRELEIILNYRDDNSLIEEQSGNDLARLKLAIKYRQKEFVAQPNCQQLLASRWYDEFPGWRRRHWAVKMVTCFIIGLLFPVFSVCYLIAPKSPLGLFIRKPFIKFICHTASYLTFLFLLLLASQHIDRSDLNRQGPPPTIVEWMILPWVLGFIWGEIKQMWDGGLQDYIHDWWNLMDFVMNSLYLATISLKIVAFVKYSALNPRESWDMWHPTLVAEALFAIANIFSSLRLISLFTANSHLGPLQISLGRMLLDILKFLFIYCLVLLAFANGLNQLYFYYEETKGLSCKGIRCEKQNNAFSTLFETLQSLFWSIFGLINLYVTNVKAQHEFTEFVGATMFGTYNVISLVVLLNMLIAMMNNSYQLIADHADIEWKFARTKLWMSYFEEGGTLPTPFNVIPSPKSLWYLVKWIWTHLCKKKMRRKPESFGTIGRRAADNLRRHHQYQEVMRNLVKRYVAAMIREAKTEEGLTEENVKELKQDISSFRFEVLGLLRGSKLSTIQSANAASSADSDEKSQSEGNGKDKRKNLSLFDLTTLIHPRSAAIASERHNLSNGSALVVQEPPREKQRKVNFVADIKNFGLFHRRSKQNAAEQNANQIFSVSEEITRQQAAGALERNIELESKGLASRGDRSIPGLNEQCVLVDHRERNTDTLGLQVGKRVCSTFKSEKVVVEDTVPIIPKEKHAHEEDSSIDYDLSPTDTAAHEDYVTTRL
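Material: HEK293 cells with stable TRPC4beta plus mu-opioid receptor expression / Probe or stimulus: DAMGO in two steps, submaximal then maximal / Compound: single concentration per test compound / Technique: kinetic Fluo4 fluorescence imaging of calcium influx / Read-out: per-well B score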
TRPC4 PAM: allosteric potentiators of mouse TRPC4 channel. B-score at 10 µM. Q9QUQ5. 310,000 compounds, 0.42% hits. HEK293 TRPC4beta/mu-opioid, DAMGO EC20, Fluo-4 Ca2+ flux; hits give high values. AID 2227;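 active means B-score of calcium response area above 5 SD of library B-scores, with initial fluorescence ratio within 5 SD of library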;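 further: B-score of integrated fluorescence ratio over time as area under calcium response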
TRPC4 agonist: activators of mouse TRPC4 channel | Q9QUQ5 | HEK293 TRPC4beta/mu-opioid, Fluo4 calcium fluorescence; hits give high values | B-score at 10 µM | 310,000 compounds, 0.49% hits | AID 2237;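 active means B-score above 5 SD of library B-scores, and initial fluorescence ratio not above library mean plus 5 SD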;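 further: positive B-score marks a calcium rise read as TRPC4 activation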
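System: HEK293 cells stably co-expressing mouse TRPC4beta and mu-opioid receptor; Schedule: Fluo4 dye loading 45 min at room temperature, 110 s recording; Detection: Fluo4 fluorescence, kinetic; Evaluation: B-scored integrated calcium fluorescence ratio; Controls: buffer (low) and maximal DAMGO (high).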
* marks the source's active call; other numbers are inactive results; i = inactive. Compounds with a hit are over-represented: about 2.3% of the library has one in this group of screens.

SMILES	TRPC6 act	TRPC6 inhibitor	TRPC4 inh	TRPC4 PAM	TRPC4 agonist
COc1cc(OC)c(OC)cc1CN(C)CCc1ccccn1	i	i	i	i	64*
Cc1[nH]c2ccccc2c1C(=O)CSc1ccc(Cl)cc1	i	i	i	i	i
O=C(Nc1cccc(Cl)c1)c1ccc(-n2cncn2)c([N+](=O)[O-])c1	i	-5.5*	i	i	i
COc1ccc(C(=O)Nc2nc(-c3cccs3)cs2)cc1	i	i	-7*	i	i
COc1ccc(CCN2CCCC(CN(C)C(=O)c3ccoc3)C2)cc1 (stereo not given)	i	i	i	19*	i
COC(=O)[C@@]12CCCCN1[C@H](c1ccc(-c3cccc(Cl)c3)c(OC)c1)[C@H]1C(=O)N(C)C(=O)[C@H]12	i	i	i	25*	i
CCc1nc2ccccc2n1Cc1ccccc1OC	i	i	-5*	i	i
COc1ccc(C)cc1S(=O)(=O)NC1CCCC1	i	i	i	i	i
CC(C)(C)c1ccccc1OCCCCCn1ccnc1	i	i	i	42*	i
CC[C@@H](C)C(N)c1cn([C@@H](CCC(=O)O)C(=O)N2CCNCC2)nn1 (stereo not given in full)	i	i	i	i	i
COc1ccc(NC(=O)c2ccc(N3CCOCC3)nc2)cc1	i	i	i	i	i
CCOc1ccc(C(C(=O)NCC2CCCO2)N(Cc2cccs2)C(=O)c2snc(C(N)=O)c2N)cc1 (stereo not given)	i	i	i	i	i
CCN(CC)S(=O)(=O)c1ccc2c(c1)N(CC(=O)NCCN1CCOCC1)C(=O)CO2	i	i	i	i	i
NC(=O)C[n+]1cccc2ccccc21	i	i	i	i	i
COC(=O)CC(N)c1ccc(Br)cc1 (stereo not given)	i	i	i	i	i
CCn1c(NC2CCCCC2)nc2ccccc21	i	i	-6*	i	i
CCOC(=O)N1CCC(NC(=O)c2cccc3c2C(=O)N(c2ccc(OC)cc2)C3)CC1	i	-7.8*	i	i	i
CC1CCN(Cc2c(O)ccc3c(=O)c(-c4nc5ccccc5s4)c(N)oc23)CC1	i	i	i	i	i
CC(=O)c1ccc(S(=O)(=O)NC2CCSc3ccccc32)cc1 (stereo not given)	i	i	i	i	i
C/C(CC(=O)N(C(C)C)C(C)C)=N\NC(=O)COc1ccc(Cl)cc1Cl	i	i	-6*	i	i
Cc1ccc(S(=O)(=O)NC(=O)N2CCN(Cc3c(F)cccc3Cl)CC2)cc1	i	i	i	21*	i
Cc1c(NC(=O)COc2ccc(C(C)C)cc2)c(=O)n(-c2ccccc2)n1C	i	i	i	i	i
CCOC(=O)c1cnc2c(Cl)cccc2c1NCCN1CCOCC1	i	i	i	i	i
Cc1nc(-c2ccccc2O)n(-c2ccccc2)n1	i	i	i	i	i
CN(CCNC(=O)c1ccc(/C=N/O)nc1)Cc1ccccc1	i	i	i	22*	i
SMILES	TRPC6 act	TRPC6 inhibitor	TRPC4 inh	TRPC4 PAM	TRPC4 agonist
CN(CC(=O)Nc1ccc(Cl)cc1)C(=O)Cc1c(F)cccc1Cl	i	i	i	i	i
CCOc1ccc(N(C(=O)CNC(=O)c2ccco2)C(C(=O)NCC2CCCO2)c2ccccc2)cc1 (stereo not given)	i	i	i	i	i
Oc1ccccc1CNc1cccc2cccnc12	i	i	i	i	i
CC(C)(C)c1cc(CCC(=O)NNC(=S)NC(=O)c2ccccc2)cc(C(C)(C)C)c1O	i	i	i	i	211*
CCN(CC)c1ncnc2c1[nH]c1ccccc12	i	i	-5*	i	i
O=C(Nc1ccc(F)cc1)OCCOc1ccc(Br)cc1	i	i	i	i	i
CC1CC(C)CN(CCC(=O)Nc2ccc(Br)cc2)C1 (stereo not given)	i	i	i	i	44*
O=C1CC(N2CCN(c3nc4ccccc4s3)CC2)C(=O)N1c1ccc(F)cc1 (stereo not given)	i	i	i	14*	i
